Measurements reported in ChEMBL document CHEMBL1155805 (J Med Chem, 2008).

Legend:
[1] = Displacement of [3H]prazosin from adrenergic receptor alpha1 in CRL:CD(SD)BR-COBS rat brain cortex
Procedure, shortened: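 Cortical membranes were washed (50000g, 10 min at 37 °C) and suspended in 50 mM Tris·HCl pH 7.7 with 10 µM pargyline and 0.1% ascorbic acid. Incubation used 0.2 nM [3H]prazosin for 30 min at 25 °C. Nonspecific binding was defined with 3 µM phentolamine. Filtration was used. Ki is the mean ± SD of three experiments.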

[2] = target: T1, 5-hydroxytryptamine receptor 1A (Rattus norvegicus, UniProt P19327); experiment: Displacement of [3H]8-OH-DPAT from 5HT1A receptor in CRL:CD(SD)BR-COBS rat hippocampus; assay type: tissue-based
T1 sequence (P19327 whole entry): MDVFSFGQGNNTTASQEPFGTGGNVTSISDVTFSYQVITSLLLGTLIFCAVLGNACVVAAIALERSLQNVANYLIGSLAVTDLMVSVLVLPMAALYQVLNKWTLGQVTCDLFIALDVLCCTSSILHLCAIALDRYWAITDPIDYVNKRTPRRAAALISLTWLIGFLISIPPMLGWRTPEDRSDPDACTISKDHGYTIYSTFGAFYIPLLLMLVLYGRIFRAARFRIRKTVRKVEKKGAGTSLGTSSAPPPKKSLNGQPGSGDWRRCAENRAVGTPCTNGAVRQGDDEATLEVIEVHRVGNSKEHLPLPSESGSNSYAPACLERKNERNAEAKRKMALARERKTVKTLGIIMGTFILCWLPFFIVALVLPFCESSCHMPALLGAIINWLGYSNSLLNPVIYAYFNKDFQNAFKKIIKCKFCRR
Procedure, shortened: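 Rat hippocampus homogenized in 50 mM Tris·HCl pH 7.4, spun at 50000g, warmed 10 min at 37 °C, washed, then resuspended in 50 mM Tris·HCl pH 7.7 with 10 µM pargyline and 4 mM CaCl2. Incubation used 1 nM [3H]8-OH-DPAT for 30 min at 25 °C. Nonspecific binding was defined with 10 µM 5-HT. Separation was by filtration. Ki is the mean ± SD of three experiments.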

[3] = organism: Rattus norvegicus; experiment: Ratio of Ki for adrenergic receptor alpha1 to Ki for 5HT1A receptor in CRL:CD(SD)BR-COBS rat brain
[4] = target: D(2) dopamine receptor (Rattus norvegicus, UniProt P61169); experiment: Displacement of [3H]spiperone from dopamine D2 receptor in CRL:CD(SD)BR-COBS rat brain striatum
Chain of D(2) dopamine receptor (P61169 whole entry): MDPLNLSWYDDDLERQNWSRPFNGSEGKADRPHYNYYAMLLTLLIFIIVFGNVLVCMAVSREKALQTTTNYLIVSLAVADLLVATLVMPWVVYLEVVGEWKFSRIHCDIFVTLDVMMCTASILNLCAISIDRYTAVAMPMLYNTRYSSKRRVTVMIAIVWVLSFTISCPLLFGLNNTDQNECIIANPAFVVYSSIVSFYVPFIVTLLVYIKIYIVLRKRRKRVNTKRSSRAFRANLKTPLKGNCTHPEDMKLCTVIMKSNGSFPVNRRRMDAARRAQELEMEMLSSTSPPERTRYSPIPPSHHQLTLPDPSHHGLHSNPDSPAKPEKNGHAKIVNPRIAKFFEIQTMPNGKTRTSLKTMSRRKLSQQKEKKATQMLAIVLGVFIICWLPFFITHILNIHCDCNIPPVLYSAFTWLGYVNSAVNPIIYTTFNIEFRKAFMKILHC

[5] = target: 5-hydroxytryptamine receptor 2A (Rattus norvegicus, UniProt P14842); experiment: Displacement of [3H]ketanserin from 5HT2A receptor in CRL:CD(SD)BR-COBS rat brain cortex
Chain of 5-hydroxytryptamine receptor 2A (P14842 whole entry): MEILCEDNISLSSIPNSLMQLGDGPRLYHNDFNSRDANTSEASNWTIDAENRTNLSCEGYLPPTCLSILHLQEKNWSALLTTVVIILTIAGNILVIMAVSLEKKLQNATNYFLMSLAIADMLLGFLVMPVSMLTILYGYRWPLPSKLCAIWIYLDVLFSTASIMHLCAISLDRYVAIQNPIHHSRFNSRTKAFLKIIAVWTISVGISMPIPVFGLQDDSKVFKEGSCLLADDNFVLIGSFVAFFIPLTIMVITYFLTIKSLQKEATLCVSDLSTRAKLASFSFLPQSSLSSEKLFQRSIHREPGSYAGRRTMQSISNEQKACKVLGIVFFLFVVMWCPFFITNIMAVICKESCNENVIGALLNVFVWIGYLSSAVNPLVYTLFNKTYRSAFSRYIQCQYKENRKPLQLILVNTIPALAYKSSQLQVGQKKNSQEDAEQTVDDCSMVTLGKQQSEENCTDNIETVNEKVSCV
Procedure, shortened: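 Cortex homogenate was washed, including 10 min at 37 °C, and resuspended in 50 mM Tris·HCl pH 7.7. Incubation used 0.35 nM [3H]ketanserin for 15 min at 37 °C. Nonspecific binding was defined with 1 µM methysergide. Filtration was used. Ki is the mean ± SD of three experiments.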

[6] = target: D(1A) dopamine receptor (Rattus norvegicus, UniProt P18901); experiment: Displacement of [3H]SCH23390 from dopamine D1 receptor in CRL:CD(SD)BR-COBS rat brain striatum
Chain of D(1A) dopamine receptor (P18901 whole entry): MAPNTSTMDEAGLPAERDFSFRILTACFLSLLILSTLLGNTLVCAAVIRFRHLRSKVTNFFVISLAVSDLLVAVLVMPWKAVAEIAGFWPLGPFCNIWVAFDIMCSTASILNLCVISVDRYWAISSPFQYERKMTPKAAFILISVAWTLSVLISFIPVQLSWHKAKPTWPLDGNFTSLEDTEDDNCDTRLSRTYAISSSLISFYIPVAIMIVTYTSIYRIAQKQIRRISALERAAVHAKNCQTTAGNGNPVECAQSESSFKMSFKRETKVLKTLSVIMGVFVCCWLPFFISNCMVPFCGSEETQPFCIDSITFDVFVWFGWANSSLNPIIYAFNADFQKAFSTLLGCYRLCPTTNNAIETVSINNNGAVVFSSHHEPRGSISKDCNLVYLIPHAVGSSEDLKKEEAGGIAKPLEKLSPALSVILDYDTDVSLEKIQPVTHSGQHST
Procedure, shortened: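 Striatal membranes were washed (50000g spins, 10 min at 37 °C), then held in 50 mM Tris·HCl pH 7.4 with 10 µM pargyline, 120 mM NaCl, 5 mM KCl, 2 mM CaCl2, 1 mM MgCl2 and 0.1% ascorbic acid. Incubation used 0.4 nM [3H]SCH23390 for 15 min at 25 °C. Nonspecific binding was defined with 10 µM (-)-cis-flupentixol. Filtration was used. Ki is the mean ± SD of three experiments.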

[7] = target: T1, 5-hydroxytryptamine receptor 1A; experiment: Antagonist activity at 5HT1A receptor in CRL:CD(SD)BR-COBS rat hippocampus assessed as inhibition of 5-hydroxytryptamine-induced increase in [35S]GTPgammaS binding; assay type: functional, tissue-based
Procedure, shortened: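 Hippocampal membranes (rat, 200 µg protein/sample) were prepared as for 5-HT1A binding. Antagonists were tested at several concentrations with 10 µM 5-HT: 20 min preincubation at 37 °C, then 45 min at 37 °C with 0.1 nM [35S]GTPγS. Nonspecific binding was set with 10 µM GTPγS, followed by filtration. IC50 was fitted and converted to Ki by Cheng–Prusoff. Mean ± SD of three experiments.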

[8] = target: T2, 5-hydroxytryptamine receptor 1A (Rattus norvegicus) (UniProt P19327); experiment: Agonist activity at 5HT1A receptor in CRL:CD(SD)BR-COBS rat hippocampus assessed as increase in [35S]GTPgammaS binding relative to 5-hydroxytryptamine; assay type: functional, tissue-based
T2 sequence (whole entry): T1 sequence (P19327 whole entry)
Procedure, shortened: (§1)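 Rat hippocampal membranes (200 µg protein/sample), washed in 50 mM Tris·HCl and resuspended in pH 7.7 Tris with 10 µM pargyline and 4 mM CaCl2. Graded drug concentrations were applied, with 20 min preincubation at 37 °C, then 45 min at 37 °C with 0.1 nM [35S]GTPγS. Nonspecific binding was set with 10 µM GTPγS, followed by GF/B filtration. EC50 and Emax (vs 5-HT) came from curve fitting. Mean ± SD, three experiments.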

[9] = target: T1, 5-hydroxytryptamine receptor 1A; experiment: Agonist activity at 5HT1A receptor in CRL:CD(SD)BR-COBS rat hippocampus assessed as increase in [35S]GTPgammaS binding; assay type: functional, tissue-based
Procedure, shortened: as §1, with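 “filtration.” for “filtration. EC50 and Emax (vs 5-HT) came from curve fitting.”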

SMILES | Ki [1] [nM] | Ki [2] [nM] | Ratio Ki [3] | Ki [4] [nM] | Ki [5] [nM] | Ki [6] [nM] | Ki [7] [nM] | Emax [8] [%] | EC50 [9] [nM]
COc1ccccc1N1CCN(CCCSc2nc3cc(Cl)ccc3s2)CC1 | 21.9 | 1 | 22 | – | – | – | – | – | –
COc1ccccc1N1CCN(CCCSc2nc3ccccc3[nH]2)CC1 | 25.9 | 1 | 26 | – | – | – | – | – | –
O=[N+]([O-])c1ccccc1N1CCN(CCSc2nc3ccccc3o2)CC1 | 1920 | 326 | 5.87 | – | – | – | – | – | –
O=[N+]([O-])c1ccccc1N1CCN(CCSc2nc3ccccc3[nH]2)CC1 | 457 | 95.2 | 4.8 | – | – | – | – | – | –
COc1ccccc1N1CCN(CCSc2nc3ccccc3o2)CC1 | 276 | 67.2 | 4.11 | – | – | – | – | – | –
O=[N+]([O-])c1ccccc1N1CCN(CCCSc2nc3ccccc3[nH]2)CC1 | 77.4 | 16.6 | 4.66 | – | – | – | – | – | –
COc1ccccc1N1CCN(CCCSc2nc3cc(Cl)ccc3o2)CC1 | 46.7 | 0.88 | 53 | – | – | – | – | – | –
COc1ccccc1N1CCN(CCSc2nc3ccccc3s2)CC1 | 207 | 31.2 | 6.63 | – | – | – | – | – | –
c1ccc(N2CCN(CCCSc3nc4ccccc4o3)CC2)nc1 | 98 | 1.6 | 61 | 429 | 174 | > 10000 | – | – | –
COc1ccccc1N1CCN(CCCCCCSc2nc3ccccc3o2)CC1 | 52.5 | 0.52 | 101 | 46.6 | 207 | 922 | 1.3 | – | –
c1cnc(N2CCN(CCCSc3nc4ccccc4o3)CC2)nc1 | 1650 | 14.9 | 111 | – | – | – | – | – | –
NCCc1c[nH]c2ccc(O)cc12 | – | – | – | – | – | – | – | 100 | –
COc1ccccc1N1CCN(CCCSc2nc3ccccc3n2C)CC1 | 20 | 0.27 | 74 | – | – | – | – | – | –
c1cnc(N2CCN(CCCSc3nc4ccccc4s3)CC2)nc1 | 328 | 2.5 | 131 | 532 | 183 | > 10000 | – | – | –
c1ccc(N2CCN(CCCSc3nc4ccccc4s3)CC2)nc1 | 77.7 | 0.78 | 100 | 462 | 78.8 | 5630 | – | 33 | 204
O=C1c2ccccc2S(=O)(=O)N1CCCCN1CCN(c2ncccn2)CC1 [IPSAPIRONE] | 200 | – | 36 | – | – | – | – | – | –
O=[N+]([O-])c1ccccc1N1CCN(CCSc2nc3ccccc3s2)CC1 | > 10000 | 1700 | > 5.87 | – | – | – | – | – | –
COc1ccccc1N1CCN(CCSc2nc3ccccc3[nH]2)CC1 | 240 | 33.1 | 7.25 | – | – | – | – | – | –
CCc1cc2c(=O)n(N)c(SCCCN3CCN(c4ccccc4OC)CC3)nc2s1 | – | – | – | – | – | – | 7.4 | – | –
O=[N+]([O-])c1ccccc1N1CCN(CCCSc2nc3ccccc3s2)CC1 | 249 | 9.6 | 26 | – | – | – | – | – | –
O=[N+]([O-])c1ccccc1N1CCN(CCCSc2nc3ccccc3o2)CC1 | 127 | 14.1 | 9 | – | – | – | – | – | –
COc1ccccc1N1CCN(CCCCSc2nc3ccccc3o2)CC1 | 78 | 0.094 | 830 | 37.3 | 298 | 1600 | 6.6 | – | –
COc1ccccc1N1CCN(CCCSc2nc3ccccc3s2)CC1 | 33.2 | 0.29 | 114 | 25.8 | 96.1 | 1280 | 1.7 | – | –
COc1ccccc1N1CCN(CCCSc2nc3ccccc3o2)CC1 | 21.5 | 0.55 | 39 | – | – | – | – | – | –
COc1ccccc1N1CCN(CCCCSc2nc3ccccc3s2)CC1 | 16.6 | 0.27 | 61 | 58.3 | 106 | 2000 | – | – | –
COc1ccccc1N1CCN(CCCCCCSc2nc3ccccc3s2)CC1 | 46 | 1.3 | 53 | – | – | – | – | – | –
CCC1=CC2C(=O)N(N)C(SCCCN3CCN(c4ncccn4)CC3)=NC2S1 (stereo unspecified) | – | – | – | – | – | – | – | 38 | 1210
